MLLE-PAM2 inh – blocks PAM2 peptide binding to the PABP1 MLLE domain; P11940; GST-MLLE / FITC-PAM2 fluorescence polarization; inhibition, % at 20 µM; hit rate 0.36% among 360,000; AID 588489; in the data active = inhibition above about 35%, passing the limit was not always enough;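 note: plate controls were DMSO wells with GST-MLLE for no effect and wells lacking GST-MLLE protein for full effect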
PABP FP inh – PABP-poly(A) binding inhibition | P11940 | PABP-poly(A) RNA binding, fluorescence polarization | calls only at 35 µM | hit rate 1% among 290,000 | AID 2014;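 note: calls also rest on retests at 20 µM and on dose response follow-up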
SKN-1 block – C. elegans SKN-1 inhibition. C. elegans VP596 Pgst-4::GFP/RFP ratio, acrylamide-induced, 24 h. inhibition, % at 21.8 µM. hit rate 0.49% among 360,000;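 active = interference check ratio from 0.5 to 1.5 plus GFP to RFP signal ratio inhibition reaching or exceeding a fixed threshold, cut at about 30% in these data, passing the limit was not always enough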
MT1-MMP act inh – MT1-MMP (human) activation inhibition. P50281. HT1080 RFP-PRO-GFP cells, GFP/RFP ratio fluorescence, overnight; percent of plate control window, DMSO zero. GFP/RFP ratio change, % at 20 µM. hit rate 0.061% among 360,000;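 active = GFP/RFP ratio change of at least 30% with cell ATP level not reduced by more than half and red fluorescence within 50% of control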
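Test system: HT1080 RFP-PRO-GFP cells; Benchmarks: DMSO and RFP-L50D-GFP cell wells; Timing: cells overnight before dosing, compound overnight, 37 °C, 5% CO2; Compound: one 20 µM compound dose with 1% DMSO; Read-out: GFP/RFP fluorescence ratio.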
eIF4H FP inh – inhibitors of RNA binding by human eIF4H. Q15056. eIF4H fluorescence polarization binding assay. inhibition, % at 35 µM. hit rate 0.94% among 290,000;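 note: calls also rest on retests at 20 µM and on dose response follow-up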
Starred values were filed as active, the others as inactive; i = inactive; ? = inconclusive; . = not tested or not shown; + = active, no number. An excerpt weighted towards active compounds, which were near 1.8% of everything screened. Unless noted, the rule behind the calls is not given here.

SMILES | MLLE-PAM2 inh | PABP FP inh | SKN-1 block | MT1-MMP act inh | eIF4H FP inh
Cc1ccc(NC(=O)C2C(c3ccccc3)C2(Cl)Cl)c(C)c1 (stereo unspecified) | 4 | + | 2 | 5 | ?
Cc1onc(-c2c(F)cccc2Cl)c1C(=O)NC(=S)Nc1c(C)n(C)n(-c2ccccc2)c1=O | 45* | i | -7 | 2 | -3
CN1CC=C2C(C#N)=C(N)C(C#N)(C#N)[C@H](c3ccoc3)[C@H]2C1 | 139 | ? | 3 | -100 | ?
O=S(=O)(O)c1ccc(O)c2cc(Nc3ccccc3)ccc12 | 45* | . | 2 | -2 | .
O=C(NC12CC3CC(CC(C3)C1)C2)c1ccc(=O)oc1 | 10 | i | -32 | 1 | -2
Cc1cccn2c(=O)c(C=O)c(N3CCCCCC3)nc12 | 1 | i | 37* | -6 | 0
CCOc1ccccc1N(CC(=O)NCCSc1ccccn1)S(=O)(=O)c1ccccc1 | 11 | i | 13 | 0 | -5
CN(C(=S)NC(=O)c1ccccc1)c1c(N)n(Cc2ccccc2)c(=O)[nH]c1=O | 40* | i | -1 | 1 | -8
c1ccc(COc2ncnc3c2ncn3CCCNCC(c2ccccc2)c2ccccc2)cc1 | -7 | . | 10 | -26 | .
O=C(NC1CCCCC1)C(c1ccc(-c2ccccc2)cc1)n1c(=O)c(-c2ccco2)nc2ccccc21 (stereo unspecified) | . | . | 6 | -6 | .
CC1=C(C#N)C(=O)OC(C)(C)C1 | 87 | + | 24 | -27 | 122*
CCc1ccc(C(=O)CCC(=O)Nc2cccc(S(=O)(=O)N3CCCCC3)c2)cc1 | 3 | . | -11 | -3 | .
COC(=O)/C=C1\SC(=NC(=O)c2ccc(C)cc2)NC1=O | 40* | i | -1 | -1 | 32
CCOC(=O)CCC(=O)NCc1ccc2c(c1)cc(C)n2C | 21 | + | 67 | 22 | 103
CCOc1ccccc1-c1nc(-c2ccc(NC(=O)Cc3ccccc3OC)cc2)no1 | -13 | + | -11 | -5 | 54*
COc1ccc(OC(=O)CN2C(=O)C3C4CCC(C4)C3C2=O)cc1 (stereo unspecified) | -3 | + | 6 | -3 | 64
CN(C(=O)COC(=O)Cn1cnc2ccccc21)C1CCCCC1 | -8 | . | 8 | 5 | .
COc1ccccc1NCCC(=O)OCC(=O)NCc1ccco1 | -4 | + | 7 | -5 | 96*
CCN(CC)c1ccc(/C=C(\C#N)c2ccccn2)cc1 | -140 | i | 23 | -102 | 54
FC(F)(F)c1cccc(-c2nc3nc(Cl)c(Cl)nc3[nH]2)c1 | -29 | + | 1 | -26 | ?
Cc1nc2ccc(C(=O)N(C)Cc3ccccc3)cn2c1N(C)C(=O)CCc1ccccc1 | -1 | . | 15 | 5 | .
O=C(Nc1ccc(-c2noc(CCc3ccccc3)n2)cc1)c1ccco1 | -9 | i | 44* | -2 | 6
CCN(CC)S(=O)(=O)c1cccc(-c2nnc(SCC(=O)c3cc(C)n(C4CC4)c3C)o2)c1 | -113 | + | 42* | 0 | 70*
O=C(/N=C1\NC(=O)C(F)(C(F)(F)F)S1)NC1CCCCC1 (stereo unspecified) | -7 | i | 6 | -4 | 122*
Cc1cccc(NC(=S)NNC(=O)c2csc3c2CCCC3)c1 | 38* | i | 13 | 7 | 18
SMILES | MLLE-PAM2 inh | PABP FP inh | SKN-1 block | MT1-MMP act inh | eIF4H FP inh
Cn1cc([C@]2(O)C(=O)Nc3ccc(F)cc32)c2ccccc21 | . | . | 6 | 3 | .
COc1cc(/C=c2\s/c(=C(/C#N)C(=O)N3CCCC3)n(-c3ccccc3)c2=O)ccc1O | -33 | + | 17 | 17 | 80*
CCCS(=O)(=O)N1CCN=C1SCc1ccc(F)cc1 | -4 | i | 4 | -2 | -3
CC(C)(C)c1cc(-c2csc(Nc3ccccc3)[n+]2Cc2ccc(C(=O)O)cc2)cc(C(C)(C)C)c1O | -10 | + | 7 | 2 | 52*
O=C(/C=C/Nc1ccc(F)c(Cl)c1)c1ccco1 | -14 | i | 75* | -2 | 2
O=C(O)c1cc(Br)ccc1NN=C1CCCCC1 | 22 | i | 5 | 2 | 8
COCCCNC(=S)N(CCO)Cc1cc2cc3c(cc2[nH]c1=O)OCCO3 | 40* | i | 2 | -5 | -5
CCCS(=O)(=O)N1CCN=C1SCc1cccnc1 | 40* | i | 0 | -1 | 1
CCc1ccc(C(C#N)=CC=Cc2ccccc2)cc1 | 1 | . | 2 | -1 | .
Cc1ccc(C)n1-c1ccc(C(=O)O)cc1 | . | + | . | . | 91*
COC(=O)/C=c1/s/c(=C(\C#N)C(=O)NCc2ccco2)n(-c2ccc(C)cc2)c1=O | -105 | + | 32 | -33 | 101*
O=C(Nc1sc2c(c1C(=O)O)CCC2)C(=O)N1CCOCC1 | 11 | + | 18 | -1 | 86*
CC(C)CC(=O)N1CCN(Cc2ccc(C(F)(F)F)cc2)CC1 | 4 | i | 17 | 4 | 21
CC(=O)Nc1ccc(N2C(=O)CSC2c2ccc(F)cc2)cc1 (stereo unspecified) | 5 | + | 1 | 3 | 98*
CC1(C)CC(=O)C=C(Nc2ccc(Cl)c(Br)c2)C1 | 3 | i | 13 | -1 | 1
CN(C)CCSc1nc(O)c(-c2ccccc2)c(=O)n1-c1ccccc1 | 15 | i | -16 | 3 | -6
COc1c(Cl)cc(C(=O)Nc2cccnc2)cc1Cl | 10 | . | 15 | -2 | .
COc1cccc(NC(=O)CSc2nnc(CNC(=O)c3ccco3)n2C)c1 | -4 | . | 15 | 2 | .
CN1C(=O)[C@H]2[C@@H](/C=C/c3ccccc3)N3C(=O)CN(CC4CC4)C(=O)[C@@]3(C)[C@H]2C1=O | -3 | i | 0 | 0 | 0
O=C(NC1CCN(C(=O)c2ccccc2Br)CC1)c1ccccc1 | -3 | i | 11 | -4 | -4
Cc1cccc(-c2nnc(-c3ccccc3)o2)c1 | 7 | i | 30 | 2 | 5
Cc1cccn2c(=O)c(C(=O)NCCCN3CC(C)CC(C)C3)c(O)nc12 (stereo unspecified) | -1 | . | 17 | 7 | .
CC1(C)OC(c2ccccc2)=C/C(=C/C=C2C(=O)c3ccccc3C2=O)O1 | -78 | i | 60* | -13 | ?
Cn1nnnc1SCc1nc2scc(-c3ccc(Cl)cc3)c2c(=O)[nH]1 | -90 | + | 0 | -37 | 59*
CSCCC(c1nc2ccccc2[nH]1)n1c(-c2cc(C(F)(F)F)cc(C(F)(F)F)c2)nc2ccccc21 (stereo unspecified) | . | . | 3 | -15 | .
O=C1C(=Cc2ccco2)C(=O)c2ccccc21 | 28 | i | 2 | 10 | 38
N#Cc1cc2ccccc2nc1SCC(=O)Nc1ccc(S(=O)(=O)N2CCCC2)cc1 | 4 | ? | -7 | -86 | ?
O=C(Nc1ccccc1)OCc1cnc(Cl)s1 | 0 | i | 3 | 3 | 0
CC(=O)c1c(C)[nH]c(C(=O)CN2C(=O)NC3(CCCCC3C)C2=O)c1C (stereo unspecified) | -2 | . | 0 | 2 | .
Cc1ccc(NC(=O)COC(=O)CSC(=S)N2CCOCC2)cc1 | 6 | + | 4 | 3 | +

Screening data: PubChem BioAssay, Sanford-Burnham Center for Chemical Genomics
